Measured values reported in ChEMBL document CHEMBL1641468, “Synthesis of modified siRNA bearing C-5 polyamine-substituted pyrimidine nucleoside in their 3'-overhang regions and its RNAi activity” (Bioorg Med Chem Lett, 2011).
Activity calls are given as the source filed them. The rule behind the calls is not given here.

Experiments:
[1] = biological target: T1, Hepatocyte nuclear factor 4-alpha (Homo sapiens) (UniProt P41235); test: Inhibition of HNF4alpha mRNA expression in human HepG2 cells after 24 hrs by RT-PCR analysis; type: cell-based; conditions: in the assay text read “after 48 hrs” for “after 24 hrs”
T1 sequence (whole entry): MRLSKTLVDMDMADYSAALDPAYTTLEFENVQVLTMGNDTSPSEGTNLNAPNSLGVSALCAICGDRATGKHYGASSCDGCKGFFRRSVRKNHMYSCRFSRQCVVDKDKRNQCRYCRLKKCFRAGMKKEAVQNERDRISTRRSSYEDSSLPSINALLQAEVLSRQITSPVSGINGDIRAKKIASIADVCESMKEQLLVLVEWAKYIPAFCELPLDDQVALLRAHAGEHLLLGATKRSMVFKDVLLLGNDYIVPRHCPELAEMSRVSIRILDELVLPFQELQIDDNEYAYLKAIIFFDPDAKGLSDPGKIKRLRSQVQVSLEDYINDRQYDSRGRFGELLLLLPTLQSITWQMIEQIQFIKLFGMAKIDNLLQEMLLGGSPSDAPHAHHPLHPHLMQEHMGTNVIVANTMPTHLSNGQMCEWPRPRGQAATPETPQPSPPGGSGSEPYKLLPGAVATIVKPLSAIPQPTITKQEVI
In short: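 HepG2 cells were grown in DMEM with 5% FBS at 37 °C and transfected with siRNA using a transfection reagent. After 24 h at 37 °C, the medium was changed to DMEM with 10% FBS and cells were incubated a further 24 h. Total RNA was reverse-transcribed for real-time PCR (40 cycles). HNF4α mRNA was normalized to GAPDH by ΔΔCt and expressed relative to nonsense control siRNA, using the mean Ct of duplicate PCRs from independent cells.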

[2] = biological target: T1, Hepatocyte nuclear factor 4-alpha (Homo sapiens); test: Inhibition of HNF4alpha mRNA expression in human HepG2 cells after 24 hrs by real-time RT-PCR

Row | Activity [1] | Activity [2] | SMILES
1 | Active | Active | NCCN(CCN)CCNC(=O)Cc1cn([C@H]2C[C@H](OP(=O)(O)OC[C@H]3O[C@@H](n4cc(CC(=O)NCCN(CCN)CCN)c(=O)[nH]c4=O)C[C@@H]3O)[C@@H](COP(=O)(O)O[C@H]3[C@@H](O)[C@H](n4ccc(N)nc4=O)O[C@@H]3COP(=O)(O)O[C@H]3[C@@H](O)[C@H](n4ccc(N)nc4=O)O[C@@H]3COP(=O)(O)O[C@@H]3[C@H](O)[C@@H](COP(=O)(O)O[C@H]4[C@@H](O)[C@H](n5ccc(=O)[nH]c5=O)O[C@@H]4COP(=O)(O)O[C@H]4[C@@H](O)[C@H](n5ccc(N)nc5=O)O[C@@H]4COP(=O)(O)O[C@H]4[C@@H](O)[C@H](n5cnc6c(N)ncnc65)O[C@@H]4COP(=O)(O)O[C@H]4[C@@H](O)[C@H](n5ccc(N)nc5=O)O[C@@H]4COP(=O)(O)O[C@@H]4[C@H](O)[C@@H](COP(=O)(O)O[C@H]5[C@@H](O)[C@H](n6ccc(N)nc6=O)O[C@@H]5COP(=O)(O)O[C@H]5[C@@H](O)[C@H](n6cnc7c(N)ncnc76)O[C@@H]5COP(=O)(O)O[C@H]5[C@@H](O)[C@H](n6ccc(N)nc6=O)O[C@@H]5COP(=O)(O)O[C@H]5[C@@H](O)[C@H](n6ccc(N)nc6=O)O[C@@H]5COP(=O)(O)O[C@H]5[C@@H](O)[C@H](n6cnc7c(N)ncnc76)O[C@@H]5COP(=O)(O)O[C@H]5[C@@H](O)[C@H](n6ccc(N)nc6=O)O[C@@H]5COP(=O)(O)O[C@H]5[C@@H](O)[C@H](n6ccc(N)nc6=O)O[C@@H]5COP(=O)(O)O[C@H]5[C@@H](O)[C@H](n6ccc(=O)[nH]c6=O)O[C@@H]5COP(=O)(O)O[C@@H]5[C@H](O)[C@@H](COP(=O)(O)O[C@H]6[C@@H](O)[C@H](n7ccc(=O)[nH]c7=O)O[C@@H]6COP(=O)(O)O[C@H]6[C@@H](O)[C@H](n7ccc(=O)[nH]c7=O)O[C@@H]6COP(=O)(O)O)O[C@H]5n5cnc6c(=O)[nH]c(N)nc65)O[C@H]4n4cnc5c(=O)[nH]c(N)nc54)O[C@H]3n3cnc4c(=O)[nH]c(N)nc43)O2)c(=O)[nH]c1=O
2 | Active | Active | Cc1cn([C@H]2C[C@H](OP(=O)(O)OC[C@H]3O[C@@H](n4cc(CC(=O)NCCN(CCN)CCN)c(=O)[nH]c4=O)C[C@@H]3O)[C@@H](COP(=O)(O)O[C@H]3[C@@H](O)[C@H](n4ccc(N)nc4=O)O[C@@H]3COP(=O)(O)O[C@H]3[C@@H](O)[C@H](n4ccc(N)nc4=O)O[C@@H]3COP(=O)(O)O[C@@H]3[C@H](O)[C@@H](COP(=O)(O)O[C@H]4[C@@H](O)[C@H](n5ccc(=O)[nH]c5=O)O[C@@H]4COP(=O)(O)O[C@H]4[C@@H](O)[C@H](n5ccc(N)nc5=O)O[C@@H]4COP(=O)(O)O[C@H]4[C@@H](O)[C@H](n5cnc6c(N)ncnc65)O[C@@H]4COP(=O)(O)O[C@H]4[C@@H](O)[C@H](n5ccc(N)nc5=O)O[C@@H]4COP(=O)(O)O[C@@H]4[C@H](O)[C@@H](COP(=O)(O)O[C@H]5[C@@H](O)[C@H](n6ccc(N)nc6=O)O[C@@H]5COP(=O)(O)O[C@H]5[C@@H](O)[C@H](n6cnc7c(N)ncnc76)O[C@@H]5COP(=O)(O)O[C@H]5[C@@H](O)[C@H](n6ccc(N)nc6=O)O[C@@H]5COP(=O)(O)O[C@H]5[C@@H](O)[C@H](n6ccc(N)nc6=O)O[C@@H]5COP(=O)(O)O[C@H]5[C@@H](O)[C@H](n6cnc7c(N)ncnc76)O[C@@H]5COP(=O)(O)O[C@H]5[C@@H](O)[C@H](n6ccc(N)nc6=O)O[C@@H]5COP(=O)(O)O[C@H]5[C@@H](O)[C@H](n6ccc(N)nc6=O)O[C@@H]5COP(=O)(O)O[C@H]5[C@@H](O)[C@H](n6ccc(=O)[nH]c6=O)O[C@@H]5COP(=O)(O)O[C@@H]5[C@H](O)[C@@H](COP(=O)(O)O[C@H]6[C@@H](O)[C@H](n7ccc(=O)[nH]c7=O)O[C@@H]6COP(=O)(O)O[C@H]6[C@@H](O)[C@H](n7ccc(=O)[nH]c7=O)O[C@@H]6COP(=O)(O)O)O[C@H]5n5cnc6c(=O)[nH]c(N)nc65)O[C@H]4n4cnc5c(=O)[nH]c(N)nc54)O[C@H]3n3cnc4c(=O)[nH]c(N)nc43)O2)c(=O)[nH]c1=O
3 | Active | Active | Cc1cn([C@H]2C[C@H](OP(=O)(O)OC[C@H]3O[C@@H](n4cc(C)c(=O)[nH]c4=O)C[C@@H]3O)[C@@H](COP(=O)(O)O[C@H]3[C@@H](O)[C@H](n4ccc(N)nc4=O)O[C@@H]3COP(=O)(O)O[C@H]3[C@@H](O)[C@H](n4ccc(N)nc4=O)O[C@@H]3COP(=O)(O)O[C@@H]3[C@H](O)[C@@H](COP(=O)(O)O[C@H]4[C@@H](O)[C@H](n5ccc(=O)[nH]c5=O)O[C@@H]4COP(=O)(O)O[C@H]4[C@@H](O)[C@H](n5ccc(N)nc5=O)O[C@@H]4COP(=O)(O)O[C@H]4[C@@H](O)[C@H](n5cnc6c(N)ncnc65)O[C@@H]4COP(=O)(O)O[C@H]4[C@@H](O)[C@H](n5ccc(N)nc5=O)O[C@@H]4COP(=O)(O)O[C@@H]4[C@H](O)[C@@H](COP(=O)(O)O[C@H]5[C@@H](O)[C@H](n6ccc(N)nc6=O)O[C@@H]5COP(=O)(O)O[C@H]5[C@@H](O)[C@H](n6cnc7c(N)ncnc76)O[C@@H]5COP(=O)(O)O[C@H]5[C@@H](O)[C@H](n6ccc(N)nc6=O)O[C@@H]5COP(=O)(O)O[C@H]5[C@@H](O)[C@H](n6ccc(N)nc6=O)O[C@@H]5COP(=O)(O)O[C@H]5[C@@H](O)[C@H](n6cnc7c(N)ncnc76)O[C@@H]5COP(=O)(O)O[C@H]5[C@@H](O)[C@H](n6ccc(N)nc6=O)O[C@@H]5COP(=O)(O)O[C@H]5[C@@H](O)[C@H](n6ccc(N)nc6=O)O[C@@H]5COP(=O)(O)O[C@H]5[C@@H](O)[C@H](n6ccc(=O)[nH]c6=O)O[C@@H]5COP(=O)(O)O[C@@H]5[C@H](O)[C@@H](COP(=O)(O)O[C@H]6[C@@H](O)[C@H](n7ccc(=O)[nH]c7=O)O[C@@H]6COP(=O)(O)O[C@H]6[C@@H](O)[C@H](n7ccc(=O)[nH]c7=O)O[C@@H]6COP(=O)(O)O)O[C@H]5n5cnc6c(=O)[nH]c(N)nc65)O[C@H]4n4cnc5c(=O)[nH]c(N)nc54)O[C@H]3n3cnc4c(=O)[nH]c(N)nc43)O2)c(=O)[nH]c1=O
